Experimental findings from ChEMBL document CHEMBL1154425, “Histatin-derived monomeric and dimeric synthetic peptides show strong bactericidal activity towards multidrug-resistant Staphylococcus aureus in vivo” (Antimicrob Agents Chemother, 2007) are described below.

Positions of bridges follow the written chain, without caps; N, C: chain ends. Residues, ends and D or L forms follow the SMILES beside them. Chains are numbered I, II in the order given.

Data set [1] can be described thus: Ratio of drug level in infected thigh muscle to contralateral noninfected thigh muscle in multidrug-resistant Staphylococcus aureus 2141 infected Swiss mouse administered as [99m]technetium-radiolabeled peptide. In kind it is ADME, tissue-based. To be noted: in vivo. The method in brief:
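99mTc-labelled peptides (2 to 5 MBq) injected intravenously into infected mice. Scintigraphic imaging at intervals. Ratio = accumulation in infected thigh muscle (target) over contralateral noninfected thigh muscle (nontarget).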

Data set [2] concerns Staphylococcus aureus. Put plainly: Bactericidal activity against Staphylococcus aureus ATCC 25923 after 2 hrs. Type of data set: functional. Particulars: ATCC 25923, 2 h. The method in brief:
(§1)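 1 × 10^6/ml bacteria in phosphate buffer with 1% (wt/vol) tryptic soybean broth exposed to various peptide amounts, 2 h at 37°C. Viable counts on DST plates. LC50 = concentration (μM) cutting viable bacteria by 50% versus no-peptide incubations. Means from at least three independent experiments.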

The subject of data set [3] is Staphylococcus aureus. Nature of the data set: Bactericidal activity against multidrug-resistant Staphylococcus aureus 2141 isolate after 2 hrs. In kind it is functional. The method in brief: as §1
Data set [4] has as its system Staphylococcus aureus. Put plainly: Bactericidal activity against multidrug-resistant Staphylococcus aureus 2141 isolate infected iv dosed Swiss mouse assessed per gram of infected soft tissue after 24 hrs. Type of data set: functional. The method in brief: (§2)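 Mice infected with 0.1 ml saline containing 0.5 to 2.0 × 10^7 CFU. After 18 h, various peptide amounts given intravenously. Mice kept another 24 h, then sacrificed and viable bacteria counted. LC50 = μmol/g infected tissue cutting viable counts by 50% versus untreated mice. Means from at least three animals per peptide concentration.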

The test system of a further data set is Liver. Put plainly: Biodistribution in Swiss mouse liver at 2 to 5 MBq, iv administered as [99m]technetium-radiolabeled peptide by scintigraphic imaging. To be noted: in vivo. In kind it is ADME, organism-based. The method in brief:
(§3)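 Mice carry a thigh-muscle infection from 0.1 ml saline containing 0.5 to 2.0 × 10^7 CFU S. aureus. Peptides labelled with 99mTc (2 to 5 MBq) are injected intravenously and tracked by scintigraphic imaging. Radioactivity in bladder, kidneys, spleen, liver and infected muscle is given as % of injected dose, mean ± SD.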

The next data set has as its system Kidney. Put plainly: Biodistribution in Swiss mouse kidney at 2 to 5 MBq, iv administered as [99m]technetium-radiolabeled peptide by scintigraphic imaging. Type of data set: ADME, organism-based. To be noted: in vivo. The method in brief:
as §3

The nature of data set [5]: Biodistribution in Swiss mouse urinary bladder at 2 to 5 MBq, iv administered as [99m]technetium-radiolabeled peptide by scintigraphic imaging. Type of data set: ADME, organism-based. Particulars: in vivo. The method in brief:
as §3

Data set [6] is described as follows: Biodistribution in Staphylococcus aureus infected Swiss mouse thigh muscle at 2 to 5 MBq, iv administered as [99m]technetium-radiolabeled peptide by scintigraphic imaging. Type of data set: ADME, organism-based, Muscle tissue. To be noted: in vivo. The method in brief:
as §3

Another data set relates to Spleen. Put plainly: Biodistribution in Swiss mouse spleen at 2 to 5 MBq, iv administered as [99m]technetium-radiolabeled peptide by scintigraphic imaging. Type of data set: ADME, organism-based. To be noted: in vivo. The method in brief: as §3
Another data set deals with Mus musculus. Nature of the data set: Metabolic stability in Swiss mouse at 2 to 5 MBq, iv administered as [99m]technetium-radiolabeled peptide by scintigraphic imaging. Type of data set: ADME, organism-based. To be noted: in vivo. The method in brief: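 After intravenous injection of 99mTc-labelled peptide (2 to 5 MBq) into thigh-infected mice, scintigraphic imaging follows clearance from the circulation. The value is the biological half-life in minutes, mean ± SD.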

Data set [7] concerns Staphylococcus aureus. Put plainly: Bactericidal activity against Staphylococcus aureus ATCC 25923 infected iv dosed Swiss mouse assessed per gram of infected soft tissue after 24 hrs. Type of data set: functional. The method in brief: as §2

Consider `C[C@H](N)C(=O)N[C@@H](CCCCN)C(=O)N[C@@H](CCCNC(=N)N)C(=O)N[C@@H](Cc1c[nH]cn1)C(=O)N[C@@H](Cc1c[nH]cn1)C(=O)NCC(=O)N[C@@H](Cc1ccc(O)cc1)C(=O)N[C@@H](CCCCN)C(=O)N[C@@H](CCCNC(=N)N)C(=O)N[C@@H](CCCCN)C(=O)N[C@@H](Cc1ccccc1)C(=O)N[C@@H](Cc1c[nH]cn1)C(=O)O` (H-AKRHHGYKRKFH-OH), for which the Ratio in [1] stood at 1.8.

Turning to `C[C@H](N)C(=O)N[C@@H](CCCCN)C(=O)N[C@@H](CCCNC(=N)N)C(=O)N[C@@H](Cc1cnc[nH]1)C(=O)N[C@@H](Cc1cnc[nH]1)C(=O)NCC(=O)N[C@@H](Cc1ccc(O)cc1)C(=O)N[C@@H](CCCCN)C(=O)N[C@@H](CCCNC(=N)N)C(=O)N[C@@H](CCCCN)C(=O)N[C@@H](Cc1ccccc1)C(=O)N[C@@H](Cc1cnc[nH]1)C(=O)O` (H-AKRHHGYKRKFH-OH), the figures for the LC50 with Staphylococcus aureus [2], in the data set with Staphylococcus aureus [3] and in the data set with Staphylococcus aureus [4] were 12.5 µM, 18.6 µM and 3 µmol/g, respectively.

For `CC(C)C[C@H](NC(=O)[C@H](CO)NC(=O)[C@H](Cc1ccccc1)NC(=O)[C@H](CC(C)C)NC(=O)[C@H](CC(C)C)NC(=O)[C@H](CCCCN)NC(=O)[C@H](CCCCN)NC(=O)[C@H](Cc1ccccc1)NC(=O)[C@H](CC(C)C)NC(=O)[C@H](CCCNC(=N)N)NC(=O)[C@@H](N)CCCCN)C(=O)N[C@@H](CCCNC(=N)N)C(=O)N[C@@H](CCCCN)C(=O)N[C@@H](Cc1ccc(O)cc1)C(=O)O` (H-KRLFKKLLFSLRKY-OH), the Drug uptake with Liver is on record as 10.7 %ID; with Kidney, 24.9 %ID; in data set [5], 23.8 %ID; in data set [6], 0.5 %ID; in the data set with Spleen, 3.1 %ID. The Ratio in data set [1] is 1.8. The LC50 is 4.2 µM in the data set with Staphylococcus aureus [2], 1 µmol/g in the data set with Staphylococcus aureus [7], 3.1 µM with Staphylococcus aureus [3] and 1.5 µmol/g with Staphylococcus aureus [4]. Further, the t1/2 in the data set with Mus musculus is reported as 28.6 min.

As to `CC(C)C[C@H](NC(=O)[C@H](CC(C)C)NC(=O)[C@H](Cc1ccccc1)NC(=O)[C@H](CC(C)C)NC(=O)[C@H](CC(C)C)NC(=O)[C@@H](N)CC(C)C)C(=O)N[C@@H](CCCCN)C(=O)N[C@@H](CCCCN)C(=O)N[C@@H](CCCNC(=N)N)C(=O)N[C@@H](CCCCN)C(=O)N[C@@H](CCCCN)C(=O)N[C@@H](CCCNC(=N)N)C(=O)N[C@@H](CCCCN)C(=O)N[C@@H](Cc1ccc(O)cc1)C(=O)O` (H-LLLFLLKKRKKRKY-OH), the Drug uptake was 12.8 %ID in the data set with Liver; 26 %ID with Kidney; 14.6 %ID in [5]; 0.9 %ID in data set [6]; 10.8 %ID with Spleen. Moreover, the Ratio in data set [1] is 1.8. Further, the LC50 came to 51 µM with Staphylococcus aureus [2], 2 µmol/g in the data set with Staphylococcus aureus [7], 17.3 µM with Staphylococcus aureus [3] and 3 µmol/g in the data set on Staphylococcus aureus [4]. Moreover, the t1/2 with Mus musculus came out at 38.8 min.

For `C[C@H](N)C(=O)N[C@@H](CCCCN)C(=O)N[C@@H](CCCNC(=N)N)C(=O)N[C@@H](Cc1cnc[nH]1)C(=O)N[C@@H](Cc1cnc[nH]1)C(=O)NCC(=O)N[C@@H](Cc1ccc(O)cc1)C(=O)N[C@@H](CCCCN)C(=O)N[C@@H](CCCNC(=N)N)C(=O)N[C@@H](CCCCN)C(=O)N[C@@H](Cc1ccccc1)C(=O)N[C@@H](Cc1cnc[nH]1)C(=O)NCCCC[C@H](NC(=O)[C@H](Cc1cnc[nH]1)NC(=O)[C@H](Cc1ccccc1)NC(=O)[C@H](CCCCN)NC(=O)[C@H](CCCNC(=N)N)NC(=O)[C@H](CCCCN)NC(=O)[C@H](Cc1ccc(O)cc1)NC(=O)CNC(=O)[C@H](Cc1cnc[nH]1)NC(=O)[C@H](Cc1cnc[nH]1)NC(=O)[C@H](CCCNC(=N)N)NC(=O)[C@H](CCCCN)NC(=O)[C@H](C)N)C(N)=O` (I: H-AKRHHGYKRKFHK-NH2 / II: H-AKRHHGYKRKFH; amide I:13-II:C) [listing 1 of 2 here], the Ratio in [1] is 1.8.

In the case of `C[C@H](N)C(=O)N[C@@H](CCCCN)C(=O)N[C@@H](CCCNC(=N)N)C(=O)N[C@@H](Cc1cnc[nH]1)C(=O)N[C@@H](Cc1cnc[nH]1)C(=O)NCC(=O)N[C@@H](Cc1ccc(O)cc1)C(=O)N[C@@H](CCCCN)C(=O)N[C@@H](CCCNC(=N)N)C(=O)N[C@@H](CCCCN)C(=O)N[C@@H](Cc1ccccc1)C(=O)N[C@@H](Cc1cnc[nH]1)C(=O)NCCCC[C@H](NC(=O)[C@H](Cc1cnc[nH]1)NC(=O)[C@H](Cc1ccccc1)NC(=O)[C@H](CCCCN)NC(=O)[C@H](CCCNC(=N)N)NC(=O)[C@H](CCCCN)NC(=O)[C@H](Cc1ccc(O)cc1)NC(=O)CNC(=O)[C@H](Cc1cnc[nH]1)NC(=O)[C@H](Cc1cnc[nH]1)NC(=O)[C@H](CCCNC(=N)N)NC(=O)[C@H](CCCCN)NC(=O)[C@H](C)N)C(N)=O` (I: H-AKRHHGYKRKFHK-NH2 / II: H-AKRHHGYKRKFH; amide I:13-II:C) [listing 2 of 2 here], the values for the LC50 in the data set on Staphylococcus aureus [2], in the data set on Staphylococcus aureus [3] and with Staphylococcus aureus [4] were 49.8 µM, 38.9 µM and 3 µmol/g, respectively.

In the case of `CC(C)C[C@H](NC(=O)[C@H](CO)NC(=O)[C@H](Cc1ccccc1)NC(=O)[C@H](CC(C)C)NC(=O)[C@H](CC(C)C)NC(=O)[C@H](CCCCN)NC(=O)[C@H](CCCCN)NC(=O)[C@H](Cc1ccccc1)NC(=O)[C@H](CC(C)C)NC(=O)[C@H](CCCNC(=N)N)NC(=O)[C@@H](N)CCCCN)C(=O)N[C@@H](CCCNC(=N)N)C(=O)N[C@@H](CCCCN)C(=O)N[C@@H](Cc1ccc(O)cc1)C(=O)NCCCC[C@H](NC(=O)[C@H](Cc1ccc(O)cc1)NC(=O)[C@H](CCCCN)NC(=O)[C@H](CCCNC(=N)N)NC(=O)[C@H](CC(C)C)NC(=O)[C@H](CO)NC(=O)[C@H](Cc1ccccc1)NC(=O)[C@H](CC(C)C)NC(=O)[C@H](CC(C)C)NC(=O)[C@H](CCCCN)NC(=O)[C@H](CCCCN)NC(=O)[C@H](Cc1ccccc1)NC(=O)[C@H](CC(C)C)NC(=O)[C@H](CCCNC(=N)N)NC(=O)[C@@H](N)CCCCN)C(N)=O` (I: H-KRLFKKLLFSLRKYK-NH2 / II: H-KRLFKKLLFSLRKY; amide I:15-II:C), the Drug uptake in the data set on Liver is recorded as 19.9 %ID; in the data set with Kidney, 29.1 %ID; in [5], 17 %ID; in data set [6], 0.8 %ID; in the data set with Spleen it was 4 %ID. Further, the Ratio in data set [1] came to 1.8. Besides, the LC50 turned out to be 0.5 µM in the data set on Staphylococcus aureus [2], 1 µmol/g in the data set on Staphylococcus aureus [7], 0.4 µM in the data set with Staphylococcus aureus [3] and 1 µmol/g with Staphylococcus aureus [4]. In addition, the t1/2 in the data set with Mus musculus was 34 min.

Take `CC(C)C[C@H](NC(=O)[C@H](CC(C)C)NC(=O)[C@H](Cc1ccccc1)NC(=O)[C@H](CC(C)C)NC(=O)[C@H](CC(C)C)NC(=O)[C@@H](N)CC(C)C)C(=O)N[C@@H](CCCCN)C(=O)N[C@@H](CCCCN)C(=O)N[C@@H](CCCNC(=N)N)C(=O)N[C@@H](CCCCN)C(=O)N[C@@H](CCCCN)C(=O)N[C@@H](CCCNC(=N)N)C(=O)N[C@@H](CCCCN)C(=O)N[C@@H](Cc1ccc(O)cc1)C(=O)NCCCC[C@H](NC(=O)[C@H](Cc1ccc(O)cc1)NC(=O)[C@H](CCCCN)NC(=O)[C@H](CCCNC(=N)N)NC(=O)[C@H](CCCCN)NC(=O)[C@H](CCCCN)NC(=O)[C@H](CCCNC(=N)N)NC(=O)[C@H](CCCCN)NC(=O)[C@H](CCCCN)NC(=O)[C@H](CC(C)C)NC(=O)[C@H](CC(C)C)NC(=O)[C@H](Cc1ccccc1)NC(=O)[C@H](CC(C)C)NC(=O)[C@H](CC(C)C)NC(=O)[C@@H](N)CC(C)C)C(N)=O` (I: H-LLLFLLKKRKKRKYK-NH2 / II: H-LLLFLLKKRKKRKY; amide I:15-II:C): the Drug uptake is recorded as 16.7 %ID in the data set with Liver; 28.3 %ID in the data set on Kidney; 18.8 %ID in data set [5]; 0.6 %ID in data set [6]; 3.1 %ID in the data set on Spleen. Besides, the Ratio in data set [1] stood at 1.8. Moreover, the LC50 in the data set with Staphylococcus aureus [2] was 0.4 µM; in the data set with Staphylococcus aureus [7], 5 µmol/g; in the data set on Staphylococcus aureus [3] it was 0.4 µM; in the data set on Staphylococcus aureus [4], 2 µmol/g. The t1/2 with Mus musculus is on record as 23.2 min.
